Tests used:
A549 [1] = assay: Cytotoxicity against human A549 cells assessed as growth inhibition after 72 hrs by MTT assay; format: functional, cell-based; settings: A549, 72 h
Procedure, shortened: (§1)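 MTT viability assay. Cells were seeded at 5000 per well, incubated overnight, then exposed to compound at a range of concentrations for 72 h. MTT was added from a 5 mg/mL stock for 4 h, and absorbance was read at 570 nm. IC50 (50% viability inhibition) was calculated by the logit method. Each concentration was run at least three times.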

MDA-MB-231 [2] = assay: Cytotoxicity against human MDA-MB-231 cells assessed as growth inhibition at 10^-5 M after 72 hrs by MTT assay relative to control; format: functional; settings: MDA-MB-231, 72 h, read-out: GI
HeLa = assay: Cytotoxicity against human HeLa cells assessed as growth inhibition at 10^-5 M after 72 hrs by MTT assay relative to control; format: functional; settings: read-out: GI
[3] = Cytotoxicity against human HCT116 cells assessed as growth inhibition at 10^-5 M after 72 hrs by MTT assay relative to control; format: functional; settings: HCT-116, 72 h, read-out: GI
MDA-MB-231 [4] = assay: Cytotoxicity against human MDA-MB-231 cells assessed as growth inhibition after 72 hrs by MTT assay; format: functional, cell-based; settings: MDA-MB-231, 72 h; procedure, shortened: as §1
[5] = Cytotoxicity against human HCT116 cells assessed as growth inhibition after 72 hrs by MTT assay; format: functional, cell-based; settings: HCT-116, 72 h; procedure, shortened: as §1
A549 [6] = assay: Cytotoxicity against human A549 cells assessed as growth inhibition at 10^-5 M after 72 hrs by MTT assay relative to control; format: functional; settings: A549, 72 h, read-out: GI
MCF7 = assay: Cytotoxicity against human MCF7 cells assessed as growth inhibition at 10^-5 M after 72 hrs by MTT assay relative to control; format: functional; settings: MCF7, 72 h, read-out: GI

SMILES	IC50 (A549 [1]) [µM]	inhibition of growth at 10 µM (MDA-MB-231 [2]) [%]	inhibition of growth at 10 µM (HeLa) [%]	inhibition of growth at 10 µM [3] [%]	IC50 (MDA-MB-231 [4]) [µM]	IC50 [5] [µM]	inhibition of growth at 10 µM (A549 [6]) [%]	inhibition of growth at 10 µM (MCF7) [%]
COc1cc2cc(NC(=O)/C=C/c3ccccc3)c(=O)oc2cc1O	2.18	44.5	58.3	60.3	0.369	1.15	65.7	6.06
COc1cc2ccc(=O)oc2cc1OC(=O)/C=C/c1ccc(C#N)cc1		14.3	13.2	13.6			17.9	10.5
COc1cc2cc(NC(=O)/C=C/c3ccc(C(F)(F)F)cc3)c(=O)oc2cc1O		24.6	19	17			26.4	12.6
COc1cc2ccc(=O)oc2cc1O [SCOPOLETIN]	> 30	8.47	0.98	1.36	> 30	> 30	4.23	2.63
COc1cc2ccc(=O)oc2cc1OC(=O)/C=C/c1cc(OC)c(OC)c(OC)c1		11.8	0.93	18.9			20.6	18
COc1ccc(/C=C/C(=O)Nc2cc3cc(OC)c(O)cc3oc2=O)cc1	0.649	61.4	60.9	75.7	0.578	0.505	88.6	44.8
COc1cc2cc(NC(=O)/C=C/c3cc(OC)c(OC)c(OC)c3)c(=O)oc2cc1O		12.9	9.45	7.11			4.87	18.3
COc1ccc(/C=C/C(=O)Oc2cc3oc(=O)ccc3cc2OC)cc1		20.8	19.5	31.6			0.53	13.7

— ChEMBL document CHEMBL3407428, “Synthesis, in vitro and in vivo antitumor activity of scopoletin-cinnamic acid hybrids” (Eur J Med Chem, 2015)
